Results pooled from the literature.
Compare with care: the assays were run in different laboratories. pEC50, pIC50: −log10 of the molar value.

Structure (SMILES)	cell line	assay	conditions	endpoint	result
O=c1ccc2ccc3occc3c2o1	HEp-2	cell growth or viability, WST-1	48 h	pIC50	4.94
COc1cc2c3c(n(CCCN4CCOCC4)c(=O)c2cc1OC)-c1cc2c(cc1C3=O)OCO2	P388	cell growth or viability	72 h	IC50	0.154 µg/mL
CC(C)[C@H](N)C(=O)N1CCC[C@H]1B(O)O	THP-1	cell growth or viability, ATP luminescence	48 h	pIC50	6.69
c1ccc([C@@H]2C[C@H]2NC2CCNCC2)cc1	TF-1a	cell growth or viability, resazurin	96 h	pEC50	8.81
C=CC(=O)Nc1cc(Nc2nccc(-c3cn(C)c4ccccc34)n2)c(OC)cc1N(C)CCN(C)C	Calu-3	cell growth or viability	72 h	pIC50	6.19
C[C@@H](O)[C@H](NC(=O)[C@H](CCCNC(=N)N)NC(=O)[C@H](CC(N)=O)NC(=O)[C@H](CC(N)=O)NC(=O)[C@@H](N)CCCNC(=N)N)C(=O)N[C@@H](CO)C(=O)NCC(=O)N[C@@H](Cc1ccccc1)C(=O)N[C@@H](CCCCN)C(=O)N[C@@H](Cc1c[nH]c2ccccc12)C(=O)O	THP-1	cell growth or viability, ATP luminescence	48 h	pIC50	5.74
CC(C)[C@@H]1NC(=O)[C@H](CO)NC(=O)[C@H](CO)NC(=O)[C@H](CO)N(C)C(=O)[C@H](CC(=O)O)NC(=O)[C@H](CO)NC(=O)[C@H](Cc2ccccc2)NC(=O)CSC[C@@H](C(=O)NCC(N)=O)NC(=O)[C@H](CC(N)=O)NC(=O)[C@H](CCCNC(=N)N)NC(=O)[C@H](C)NC(=O)[C@H](Cc2ccc(-c3ccccc3)cc2)NC(=O)[C@H](CC(N)=O)NC(=O)[C@@H]2CCCN2C1=O	SJSA-1	cell growth or viability	–	pEC50	< 4.52
COc1c2c(cc3c1OCO3)[C@]13C=C[C@H](OC)C[C@@H]1[N@](C2)C[C@H]3OC(=O)c1ccoc1	SAOS-2	cell growth or viability, WST-1	–	pIC50	< 5.00
Cn1cncc1[C@@](N)(c1ccc(Cl)cc1)c1ccc2c(c1)c(-c1cccc(Cl)c1)cc(=O)n2C	FaDu	cell growth or viability	72 h	pIC50	5.56
C1COCCN1.COc1ccc(/C=C\c2cc(I)c(OC)c(I)c2)cc1OP(=O)(O)O	MCF7	cell growth or viability, SRB	48 h	GI50	0.066 µg/mL
COc1c2c(cc3c1OCO3)[C@]13C=C[C@H](OC)C[C@@H]1[N@](C2)C[C@H]3OC(=O)c1ccco1	SAOS-2	cell growth or viability, WST-1	–	pIC50	< 5.00
C/C1=C/C(=O)O[C@@H]2C[C@@H](CC[C@H](C)/C=C\C=C\CC1)O[C@@](O)([C@@H]1CSC(=O)N1)C2	MCF7	cell growth or viability, MTT	72 h	pIC50	6.32
N.N.[Cl][Pt][Cl]	MCF7	cell growth or viability, SRB	–	pEC50	5.44
CCCCCCCC(=O)SCC/C=C/[C@@H]1CC(=O)NCc2nc(cs2)C2=N[C@@](C)(CS2)C(=O)N[C@@H](C(C)C)C(=O)O1	SW-620	cell growth or viability, resazurin	48 h	pIC50	7.58
O=c1ccc2cc3ccoc3cc2o1	HEp-2	cell growth or viability, WST-1	48 h	pIC50	4.69
COc1cc2c3c(n(CCCNCCO)c(=O)c2cc1OC)-c1cc2c(cc1C3=O)OCO2	MCF7	cell growth or viability, SRB	–	GI50	< 10 nM
CCN1C(=O)SCC1C1(OC)CC2CC(CCC(C)C=CC=CCCC(C)=CC(=O)O2)O1 (stereo not drawn)	MCF7	cell growth or viability, MTT	72 h	pIC50	4.69
Cc1c2ccncc2c(C)c2c1[nH]c1ccccc12	THP-1	TNF-α release, inhibitor	17 h, LPS-stimulated	pIC50	5.80
